SENP1 inh: SENP1 (human) catalytic domain inhibition; Q9P0U3; recombinant SENP1 catalytic domain, CyPet-SUMO1-YPet FRET cleavage; inhibition, % at 10 µM; 0.21% of 360,000 active;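 active = inhibition at least 30% at 10 µM, raw YFP signal under a set limit, fluorescence ratio 0.5 to 1.5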;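 note: 0% = enzyme with DMSO and 100% = no enzyme wells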
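Compound: 10 µM single point, 0.5% DMSO; Test system: hSENP1 catalytic domain, recombinant; Timing: 50 min reaction at room temperature; Technique: FRET, CFP and YFP emission; Control set: no-enzyme wells low, DMSO-plus-enzyme wells high control.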
SENP7 block: inhibitors of human SENP7 protease; Q9BQF6; recombinant SENP7, Z-RLRGG-aminoluciferin luminescence, 40 min; inhibition, % at 5 µM; 1.5% of 330,000 active; AID 434973;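 active = inhibition above about 50% at the single test dose, limit read from the data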;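 note: plate controls were DMSO with enzyme for no effect and no enzyme buffer wells for full effect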
SENP6 block: inhibitors of human SENP6 protease; Q9GZR1; Recombinant SENP6 catalytic domain, aminoluciferin luminescence; inhibition, % at 10 µM; 1.8% of 330,000 active; AID 2599;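 active = inhibition above about 50% at the single tested dose, limit read from the data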;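 note: plate controls were DMSO wells with enzyme for no effect and DMSO wells lacking enzyme for full effect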
Target sequence (Q9GZR1 628-1112 limits assumed): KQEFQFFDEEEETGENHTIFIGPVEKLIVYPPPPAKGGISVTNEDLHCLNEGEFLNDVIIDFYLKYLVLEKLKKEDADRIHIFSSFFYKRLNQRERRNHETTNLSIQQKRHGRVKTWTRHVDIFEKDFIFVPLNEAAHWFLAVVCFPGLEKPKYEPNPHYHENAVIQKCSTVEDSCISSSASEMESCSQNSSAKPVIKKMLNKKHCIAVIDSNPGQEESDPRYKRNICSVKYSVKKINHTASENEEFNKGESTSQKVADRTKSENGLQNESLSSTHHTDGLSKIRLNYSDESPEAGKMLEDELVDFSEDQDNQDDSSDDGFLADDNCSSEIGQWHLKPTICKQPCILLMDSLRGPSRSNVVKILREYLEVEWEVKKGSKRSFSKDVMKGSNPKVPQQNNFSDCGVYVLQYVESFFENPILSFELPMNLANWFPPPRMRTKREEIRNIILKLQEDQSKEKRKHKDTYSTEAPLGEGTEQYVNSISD
SENP8 block-1: SENP8 (human) protease inhibition; 0.64% of 360,000 active; inhibition, % at 20 µM; recombinant SENP8, Nedd8 substrate fluorescence; AID 602440; Q96LD8; in the data active = inhibition mostly above about 40%, no sharp cut-off; inactive = mostly below about 27%
Target sequence (Q96LD8 whole entry, looked up): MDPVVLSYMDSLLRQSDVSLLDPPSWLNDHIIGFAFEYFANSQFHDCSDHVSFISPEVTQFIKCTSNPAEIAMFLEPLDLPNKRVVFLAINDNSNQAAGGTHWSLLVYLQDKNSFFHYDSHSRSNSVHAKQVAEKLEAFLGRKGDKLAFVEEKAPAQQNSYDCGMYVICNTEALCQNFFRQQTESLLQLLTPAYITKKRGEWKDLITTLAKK
SENP8 block-2: inhibitors of human SENP8 protease. Q96LD8. purified SENP8, Z-RLRGG-aminoluciferin cleavage, luminescence. inhibition, % at 10 µM. 1.2% of 330,000 active; in the data active = inhibition above about 50%
Platelet DG rel: platelet dense granule release activity. AID 1663. human platelet-rich plasma, SFLLRN dense granule ATP release, luminescence. inhibition, %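 (compounds screened at 7.5 µM in platelet-rich plasma)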. 0.22% of 300,000 active;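 active = mean replicate score, as percent of positive control, at or above 50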
SENP8 conf: human SENP8 inhibition, confirmed. shares compounds with SENP7 block. Recombinant SENP8, Z-RLRGG-aminoluciferin luminescence, 60 min. inhibition, % at 12.5 µM. 40% of 6,200 active. AID 488912;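 active = mean inhibition across replicates above about 50%, limit read from the data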
SENP6 confirm: confirmation of human SENP6 protease inhibitors; AID 488915; 58% of 6,200 active; recombinant SENP6, Z-RLRGG-aminoluciferin luminescence; inhibition, % at 12.5 µM; shares compounds with SENP7 block
SENP7 confirm: human SENP7 inhibition, confirmed; shares compounds with SENP7 block; 69% of 6,200 active; recombinant SENP7, Z-RLRGG-aminoluciferin luminescence, 40 min; AID 488917; inhibition, % at 12.5 µM
Casp3 SENP sel: caspase-3 inhibition (SENP selectivity assay); purified caspase-3, Z-DEVD-aminoluciferin luminescence, 60 min; 60% of 6,200 active; inhibition, % at 12.5 µM; shares compounds with SENP7 block;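 active = mean inhibition above about 50%, limit read from the data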;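 note: plate controls were enzyme with DMSO for no effect and wells without caspase-3 for full effect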
Luc interf: luminescence interference (SENP counter-screen) | shares compounds with SENP7 block | Pre-incubated SENP8/Z-RLRGG-aminoluciferin, luciferase luminescence interference | inhibition, % at 12.5 µM | 39% of 6,200 active;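 active = mean inhibition above about 50% when retested at one dose, limit read from the data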;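 note: plate controls were DMSO wells with completed reaction for no effect and substrate without enzyme for full effect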
* marks the source's active call; other numbers are inactive results; i = inactive; . = not tested or not shown. In the library only some 2.6% were active in any assay of this set; here they are far more common.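 Rule for the calls, unless noted: active = mean inhibition above about 50% in the one-dose retest (limit read from the data); inactive = the rest.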

SMILES	SENP1 inh	SENP7 block	SENP6 block	SENP8 block-1	SENP8 block-2	Platelet DG rel	SENP8 conf	SENP6 confirm	SENP7 confirm	Casp3 SENP sel	Luc interf
Cc1ccsc1/C=N/Nc1nc(=O)[nH]nc1C	0.6	89.4*	91.0*	11.7	80.1*	50.7*	86.2*	87.4*	98.3*	95.8*	70.9*
O=C(Nc1ccccc1Cl)C1Cc2ccccc2O/C1=N\O (centres undefined)	-3.1	-5.7	-17.2	4.2	4.7	-1.0	.	.	.	.	.
O=C(O)c1ccc(N/N=C/c2cccc(C(F)(F)F)c2)cc1	0.6	46.3	73.6*	-54.6	66.4*	-2.7	79.7*	70.3*	94.7*	25.2	90.4*
Cc1ncc(CO)c(/C=N/N=C/c2ccccc2O)c1O	21.3	25.4	60.4*	-35.2	32.1	10.0	7.1	7.1	8.6	9.3	5.0
COc1cc(-c2nc(-c3cccc(C)c3)no2)cc(OC)c1OC	-1.5	7.5	3.2	9.8	-3.6	1.6	.	.	.	.	.
C/C(=N\NC(=O)c1nnn(-c2nonc2N)c1CN(C)c1ccccc1)c1ccccn1	0.8	.	.	16.8	.	2.1	.	.	.	.	.
O=C(CCCN1C(=O)/C(=C/c2ccccc2Cl)SC1=S)N1CCCC1	2.9	68.3*	73.8*	22.3	84.0*	-4.8	84.6*	84.0*	87.7*	61.3*	28.2
O=c1oc(-c2cccc([N+](=O)[O-])c2)nc2ccccc12	1.9	2.3	24.3	5.1	26.8	-4.5	.	.	.	.	.
O=S1(=O)CC/C(=N/Nc2ccccn2)c2cc(F)ccc21	2.6	62.7*	-15.4	8.5	-6.9	5.4	4.4	7.1	8.1	3.7	1.8
CCCc1nnc(SCC(=O)N2CCCC2)n1CC1CCCO1 (centres undefined)	1.4	2.0	-1.7	12.3	2.0	-1.5	.	.	.	.	.
CN=c1scc(-c2cccs2)n1/N=C/c1ccc(O)c(O)c1O	3.1	57.2*	79.2*	30.1	82.3*	60.3*	94.7*	95.0*	99.2*	80.1*	82.3*
COc1ccc(-c2noc(-c3ccccc3-c3ccccc3)n2)cc1	2.6	-4.0	-6.3	19.4	1.1	-2.1	.	.	.	.	.
O=C(O)CC/C(=N\NC(=O)CNC(=O)c1cccc(Cl)c1)c1ccccc1	-0.2	-5.0	-5.9	8.4	-9.0	-1.3	.	.	.	.	.
CC(C)NC(=O)COc1ccc2c(c1)C(=O)CC(C)(C)O2	-7.9	1.7	-23.0	-404.8	-1.0	9.1	.	.	.	.	.
COc1ccc(-c2cc(-c3ccc(OC)c(OC)c3)n[nH]2)c(O)c1	1.7	96.4*	94.2*	16.0	93.3*	40.8	97.1*	97.6*	102.2*	86.3*	95.0*
Cc1ccc(/C=N/NC(=O)CNC(=O)c2cccs2)o1	4.3	4.5	7.4	4.2	-2.4	-2.3	.	.	.	.	.
CCOC(=O)c1csc(NC(=O)CSc2nnnn2-c2ccc(OC)c(OC)c2)n1	1.9	0.0	6.1	24.2	-5.4	-7.8	.	.	.	.	.
O=C(Nc1ccc(NC(=O)c2ccco2)nc1)c1cccc(F)c1	0.4	6.9	4.3	5.7	2.5	-1.5	.	.	.	.	.
Nc1ccccc1-c1nc2ccccc2s1	-115.3	59.1*	76.1*	-436.7	54.2*	3.9	60.9*	83.0*	96.5*	55.3*	44.0
COc1ccc(-c2cc(C(=O)O)c3ccccc3n2)c(OC)c1	-3.3	-2.5	25.8	-458.2	-0.9	-1.4	.	.	.	.	.
COc1ccc2c(c1)Cc1sc(NC(=O)c3cccs3)nc1-2	-6.8	94.3*	91.8*	14.7	96.1*	14.6	67.3*	75.0*	99.3*	77.3*	29.1
Cc1oc2c(c1C(=O)c1ccccc1)C(=O)C(=O)c1ccccc1-2	20.6	42.5	82.9*	98.6*	65.1*	-11.0	-3.5	71.5*	49.3	4.7	-0.9
Cc1ccc(C)c(NC(=O)CN(C)C(=O)Cn2c(=O)oc3ccccc32)c1	-21.1	2.2	-8.1	-12.4	-12.9	0.9	.	.	.	.	.
CCOc1ccc(NC(=S)Nc2cccc3ccccc23)cc1	-10.5	33.5	88.2*	-404.2	50.4*	21.8	8.9	8.7	11.3	2.8	9.5
CCOc1ccc(OCc2cccc(C(=O)O)c2)cc1	-0.6	100.4*	98.6*	16.4	96.1*	6.0	10.2	100.3*	103.4*	99.3*	97.8*
SMILES	SENP1 inh	SENP7 block	SENP6 block	SENP8 block-1	SENP8 block-2	Platelet DG rel	SENP8 conf	SENP6 confirm	SENP7 confirm	Casp3 SENP sel	Luc interf
Nc1nc(-c2ccccc2)c(-c2ccccc2)s1	0.6	-0.8	2.7	-48.5	3.6	-1.5	.	.	.	.	.
O=C(N/N=C/c1ccc(OC(=O)c2ccccc2Cl)cc1)c1ccccn1	1.1	71.4*	3.9	-6.9	4.9	-0.1	12.5	11.2	15.1	29.1	9.7
c1csc(-c2ccc(N3CCOCC3)nn2)c1	1.3	66.8*	54.0*	-51.8	41.6	29.5	56.9*	55.6*	86.1*	87.7*	63.3*
COc1ccc(C/C(=N\OC(C)=O)c2ccc(OC)cc2)cc1	0.1	98.3*	95.5*	9.9	90.7*	2.6	92.4*	96.5*	101.8*	96.2*	95.3*
O=C(NNc1nc2ccccc2o1)c1ccccc1	1.8	0.1	63.8*	2.5	53.4*	3.3	16.2	69.4*	47.8	71.1*	44.4
CC(=O)c1ccc(NC2=C(N3CCOCC3)C(=O)c3ccccc3C2=O)cc1	-84.8	9.0	53.2*	59.2*	29.1	5.2	21.1	56.0*	36.8	9.2	2.3
Cc1ccc(S(=O)(=O)NNC(=O)CCC(=O)Nc2ccccc2)cc1	-0.2	3.9	6.5	13.9	-4.7	-45.0	.	.	.	.	.
O=C(COC(=O)COc1ccccc1)Nc1ccc(Cl)cn1	1.8	-2.9	3.1	1.3	-10.0	.	.	.	.	.	.
CC(=O)Nc1cc(S(=O)(=O)C(F)(F)F)ccc1Cl	-0.8	-11.7	-9.4	16.7	-9.5	-1.7	.	.	.	.	.
Cc1ccc(NC(=O)c2sccc2C)nc1	0.0	98.6*	99.1*	7.1	92.4*	52.3*	94.0*	95.3*	101.7*	97.9*	91.7*
CC(C)c1cc(C(=O)Nc2cccnc2)no1	-0.8	63.4*	62.3*	12.6	39.5	4.9	61.0*	56.2*	85.7*	88.2*	64.6*
O=C(Nc1cccnc1)c1cnn2c(C(F)F)cc(C3CC3)nc12	-1.1	1.8	0.1	11.7	12.7	1.0	.	.	.	.	.
